Laboratory results: ChEMBL document CHEMBL3232705, “Discovery of isoquinolinone indole acetic acids as antagonists of chemoattractant receptor homologous molecule expressed on Th2 cells (CRTH2) for the treatment of allergic inflammatory diseases” (J Med Chem, 2014)
Activity calls are given as the source filed them. The calls are words filed in the database; no cut-off is given here.

How the values were obtained:
Salmonella typhimurium = test: Genotoxicity in Salmonella typhimurium by AMES test; type: toxicity, organism-based; details: salmonella enterica subsp. enterica serovar typhimurium
Cytochrome P450 2C9 = Cytochrome P450 2C9 (Homo sapiens, UniProt P11712); test: Inhibition of CYP2C9 (unknown origin); type: ADME
Chain of Cytochrome P450 2C9 (P11712 whole entry): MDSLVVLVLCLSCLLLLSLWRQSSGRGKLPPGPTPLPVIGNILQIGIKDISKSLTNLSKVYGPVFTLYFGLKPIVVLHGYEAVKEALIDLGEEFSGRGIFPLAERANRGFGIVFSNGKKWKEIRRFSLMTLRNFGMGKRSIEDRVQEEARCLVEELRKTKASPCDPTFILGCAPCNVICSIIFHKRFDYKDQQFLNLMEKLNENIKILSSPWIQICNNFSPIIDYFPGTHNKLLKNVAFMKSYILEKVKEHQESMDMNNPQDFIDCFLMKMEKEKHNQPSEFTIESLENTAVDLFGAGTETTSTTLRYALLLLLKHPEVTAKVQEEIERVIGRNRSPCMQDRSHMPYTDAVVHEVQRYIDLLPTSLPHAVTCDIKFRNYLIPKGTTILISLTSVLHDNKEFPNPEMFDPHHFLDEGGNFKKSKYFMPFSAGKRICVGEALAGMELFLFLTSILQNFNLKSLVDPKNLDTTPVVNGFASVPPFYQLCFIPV

Cytochrome P450 2B6 = molecular target: T1, Cytochrome P450 2B6 (Homo sapiens, UniProt P20813); test: Inhibition of CYP2B6 (unknown origin); type: ADME
T1 sequence (P20813 whole entry): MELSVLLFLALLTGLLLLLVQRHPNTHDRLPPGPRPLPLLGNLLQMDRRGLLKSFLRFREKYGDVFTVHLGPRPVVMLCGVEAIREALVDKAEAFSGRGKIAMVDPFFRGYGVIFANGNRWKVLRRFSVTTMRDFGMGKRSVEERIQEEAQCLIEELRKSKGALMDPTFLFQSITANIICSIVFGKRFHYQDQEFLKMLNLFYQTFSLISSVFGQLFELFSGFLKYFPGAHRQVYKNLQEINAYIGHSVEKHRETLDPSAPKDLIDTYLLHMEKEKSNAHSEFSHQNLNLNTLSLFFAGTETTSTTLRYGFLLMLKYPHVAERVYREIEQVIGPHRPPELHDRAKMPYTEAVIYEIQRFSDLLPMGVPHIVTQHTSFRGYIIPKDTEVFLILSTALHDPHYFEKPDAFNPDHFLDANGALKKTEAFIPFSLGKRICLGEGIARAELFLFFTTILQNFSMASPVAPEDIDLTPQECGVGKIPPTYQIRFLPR

Cytochrome P450 1A2 = molecular target: T2, Cytochrome P450 1A2 (Homo sapiens, UniProt P05177); test: Inhibition of CYP1A2 (unknown origin); type: ADME
T2 sequence (P05177 whole entry): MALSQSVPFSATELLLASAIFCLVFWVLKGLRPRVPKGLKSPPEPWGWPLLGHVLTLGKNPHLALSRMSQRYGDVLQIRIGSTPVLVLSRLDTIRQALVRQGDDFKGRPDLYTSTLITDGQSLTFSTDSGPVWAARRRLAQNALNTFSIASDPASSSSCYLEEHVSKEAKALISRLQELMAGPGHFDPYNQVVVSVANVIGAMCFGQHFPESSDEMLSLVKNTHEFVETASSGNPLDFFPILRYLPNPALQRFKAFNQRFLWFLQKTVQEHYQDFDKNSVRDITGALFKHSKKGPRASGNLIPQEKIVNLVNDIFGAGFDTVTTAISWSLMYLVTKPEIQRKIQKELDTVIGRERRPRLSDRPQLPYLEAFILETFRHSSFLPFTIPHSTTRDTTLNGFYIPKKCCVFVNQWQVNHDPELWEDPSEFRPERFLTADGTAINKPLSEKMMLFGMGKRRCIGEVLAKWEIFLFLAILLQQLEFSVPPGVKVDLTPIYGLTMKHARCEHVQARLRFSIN

Ovis aries [1] = test: Inhibition of allergen-induced mucociliary clearance in sheep assessed as tracheal mucus velocity at 3 mg/kg, iv measured at 8 hrs (reference value: 47%); type: functional; details: Trachea
Method in brief: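 Five sheep received 3 mg/kg iv around allergen challenge. Tracheal mucus velocity measured at 4 h and 8 h and expressed as % of baseline.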

Ovis aries [2] = test: Inhibition of Ascaris-induced airway bronchoconstriction in sheep assessed as inhibition of bronchoalveolar lavage fluid inflammation at 1 mg/kg, iv qd for 7 days; type: functional, organism-based; parameters: dose 1 mg/kg; details: Lung
Method in brief: (§1)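 Sheep given 1 mg/kg iv once daily for 7 days before Ascaris suum allergen challenge. Early and late responses read as airway resistance above baseline, compared with each animal's historical untreated values. After the AHR measurement, three bronchi per sheep were lavaged for cell counts.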

Ovis aries [3] = test: Inhibition of Ascaris-induced airway bronchoconstriction in sheep assessed as inhibition of early phase allergic airway bronchoconstriction at 1 mg/kg, iv qd for 7 days; type: functional, organism-based; parameters: dose 1 mg/kg; method in brief: as §1
Ovis aries [4] = test: Inhibition of Ascaris-induced airway bronchoconstriction in sheep assessed as inhibition of late phase allergic airway bronchoconstriction at 1 mg/kg, iv qd for 7 days; type: functional, organism-based; parameters: dose 1 mg/kg; method in brief: as §1
Ovis aries [5] = test: Inhibition of carbachol-induced airway hyperresponsiveness in sheep at 3 mg/kg, iv bid; type: functional, organism-based; parameters: dose 3 mg/kg
Cavia porcellus = test: Antiallergic activity in ovalbumin-induced allergic lung inflammation Hartley guinea pig model assessed as eosinophil level in bronchoalveolar lavage fluid at 20 mg/kg, po administered 1 hr before and 6 hrs after ovalbumin challenge after 24 hrs; type: functional, organism-based; parameters: dose 20 mg/kg
Method in brief: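 Female Hartley guinea pigs (375–425 g) sensitized ip on days 1 and 5 with 100 μg OVA plus 100 mg aluminum hydroxide in PBS, then challenged on day 15 with aerosolized 0.01% OVA for 60 min. Dosed orally 1 h before and 6 h after challenge; vehicle was Tween 80 in cherry syrup. On day 16, lungs lavaged with 2 × 10 mL PBS. Total cells counted by hemocytometer; differentials from stained cytospins. Unpaired t test.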

Mus musculus [6] = test: Antiallergic activity in house dust mite-induced allergic airway disease BALB/c mouse model assessed as reduction in macrophage level in bronchoalveolar lavage fluid at 40 mg/kg, po after 72 hrs of HDM challenge; type: functional, organism-based; parameters: dose 40 mg/kg; details: Lung
Method in brief: (§2)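 BALB/c mice given house dust mite intratracheally via a catheter passed through the vocal cords. Test article 40 mg/kg orally once daily; dexamethasone 1 mg/kg ip once daily as reference. Total and differential BAL cells (eosinophils, macrophages, lymphocytes, neutrophils) counted 72 h after HDM challenge. Mean ± SEM, Mann–Whitney U test.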

Mus musculus [7] = test: Antiallergic activity in house dust mite-induced allergic airway disease BALB/c mouse model assessed as reduction in neutrophil level in bronchoalveolar lavage fluid at 40 mg/kg, po after 72 hrs of HDM challenge; type: functional, organism-based; parameters: dose 40 mg/kg; details: Lung; method in brief: as §2
Mus musculus [8] = test: Antiallergic inflammatory activity in oxazolone induced contact hypersensitivity mouse model assessed as reduction ear swelling at 3 mg/kg, po prior to oxazolone and 7 hrs post challenge measured after 24 hrs; type: functional
Method in brief: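 Mice sensitized on the shaved abdomen with 2% oxazolone in ethanol one week before challenge. Dosed orally 1 h before the left ear was challenged with 10 μL of 2% oxazolone (ethanol on the right ear as control), then redosed 7 h after challenge. Ear thickness measured by micrometer; swelling taken as 24 h post-challenge minus pre-challenge thickness. Unpaired t test.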

[9] = Oral bioavailability in dog at 10 mg/kg; type: ADME, organism-based, Canis lupus familiaris; details: in vivo
[10] = Cmax in rat at 10 mg/kg, po; type: ADME, organism-based; parameters: dose 10 mg/kg, route oral; details: in vivo
Method in brief: (§3)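 Single intravenous dose of 2 mg/kg and single oral dose of 10 mg/kg, given separately, in rat, dog and monkey. Clearance and half-life taken from the iv arm; Cmax from the oral arm.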

[11] = Volume of distribution at steady state in dog at 2 mg/kg, iv; type: ADME, organism-based, Canis lupus familiaris; parameters: dose 2 mg/kg, route intravenous; details: in vivo, read-out: Vdss
[12] = Half life in dog at 2 mg/kg, iv; type: ADME, organism-based, Canis lupus familiaris; parameters: dose 2 mg/kg, route intravenous; details: in vivo; method in brief: as §3
[13] = Half life in rat at 2 mg/kg, iv; type: ADME, organism-based; parameters: dose 2 mg/kg, route intravenous; details: in vivo; method in brief: as §3
[14] = Clearance in rat at 2 mg/kg, iv; type: ADME, organism-based; parameters: dose 2 mg/kg, route intravenous; details: in vivo; method in brief: as §3
[15] = Clearance in dog at 2 mg/kg, iv; type: ADME, organism-based, Canis lupus familiaris; parameters: dose 2 mg/kg, route intravenous; details: in vivo; method in brief: as §3
Rattus norvegicus = test: Oral bioavailability; details: in vivo

**Q.** What does the source list for Cc1c(-c2cn(C(C)C)c(=O)c3ccccc23)c2cc(F)ccc2n1CC(=O)O?
**A.** Activity (Salmonella typhimurium): Non-toxic; IC50 (Cytochrome P450 2C9): 55 µM; IC50 (Cytochrome P450 2B6): > 100 µM; IC50 (Cytochrome P450 1A2): > 100 µM; inhibition in vivo at 3 mg/kg (Ovis aries [1]): 98%; inhibition (Ovis aries [2]): Active; inhibition (Ovis aries [3]): Active; inhibition (Ovis aries [4]): Active; inhibition (Ovis aries [5]): Active; inhibition (Cavia porcellus): Active; inhibition (Mus musculus [6]): inactive; inhibition (Mus musculus [7]): Active; inhibition in vivo at 3 mg/kg (Mus musculus [8]): 50.5%; bioavailability [9]: 32%; Cmax [10]: 253 ng/mL; Vd [11]: 0.7 L/kg; half-life [12]: 3.4 h; half-life [13]: 2.7 h; clearance [14]: 18 mL/min/kg; clearance [15]: 5.6 mL/min/kg; bioavailability (Rattus norvegicus): 35%
